From ChEMBL document CHEMBL1671683, “Activity of linezolid in an in vitro pharmacokinetic-pharmacodynamic model using different dosages and Staphylococcus aureus and Enterococcus faecalis strains with and without a hypermutator phenotype” (Antimicrob Agents Chemother, 2010)

Columns and labels:
[1] = Cmax in two-compartment pharmacokinetic/pharmacodynamic model at 200 mg, bid administered as 0.5 hrs infusion; format: ADME, organism-based; design: dose 200 mg; conditions: iv
[2] = test system: Enterococcus faecalis; test: Bactericidal activity against 2 hrs peripheral compartment culture samples of Enterococcus faecalis ATCC 29212 in two-compartment pharmacokinetic/pharmacodynamic model assessed as effect on bacterial count at 600 mg, bid administered as 0.5 hr infusion; format: functional
Summary of the method: (§1)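 An 18-h culture concentrated 50-fold was injected into the peripheral compartment 3 h pre-sampling (~10^8 CFU/ml E. faecalis, 10^9 S. aureus). Counts came from dilution plating (detection limit 2–3 log10 CFU/ml), expressed as Δlog CFU/ml from treatment start. Run in duplicate.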

[3] = test system: Enterococcus faecalis; test: T>MIC in Enterococcus faecalis Ef1497 MutM3 in two-compartment pharmacokinetic/pharmacodynamic model at 600 mg, bid administered as 0.5 hr infusion for 2 days; format: functional
[4] = Mean residence time in two-compartment pharmacokinetic/pharmacodynamic model at 200 mg, bid administered as 0.5 hr infusion over 24 hrs; format: ADME, organism-based; conditions: in vivo, iv
[5] = test system: Enterococcus faecalis; test: Bactericidal activity against 0.5 hrs peripheral compartment culture samples of Enterococcus faecalis Ef1497 in two-compartment pharmacokinetic/pharmacodynamic model assessed as effect on bacterial count at 600 mg, bid administered as 0.5 hr infusion; format: functional
Summary of the method: (§2)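 Two-compartment hollow-fibre model in cation-adjusted, protein-free MH broth, 37°C. Linezolid given as simulated 0.5-h infusion twice daily. Inoculum grown 18 h, concentrated 50-fold and placed in the peripheral compartment 3 h before t0. Peripheral samples at set times counted by dilution plating. First 10-fold dilution not plated, limiting detection to 2–3 log10 CFU/ml. Δlog CFU/ml taken from t0 count. Duplicates.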

[6] = test system: Enterococcus faecalis; test: Bactericidal activity against 1 hr peripheral compartment culture samples of Enterococcus faecalis ATCC 29212 in two-compartment pharmacokinetic/pharmacodynamic model assessed as effect on bacterial count at 200 mg, bid administered as 0.5 hr infusion; format: functional; summary of the method: as §2
[7] = test system: Enterococcus faecalis; test: Bactericidal activity against 1 hr peripheral compartment culture samples of Enterococcus faecalis Ef1497 MutM3 in two-compartment pharmacokinetic/pharmacodynamic model assessed as effect on bacterial count at 200 mg, bid administered as 0.5 hr infusion; format: functional; summary of the method: as §2
[8] = test system: Enterococcus faecalis; test: Bactericidal activity against 24 hrs peripheral compartment culture samples of Enterococcus faecalis ATCC 29212 in two-compartment pharmacokinetic/pharmacodynamic model assessed as effect on bacterial count at 600 mg, bid administered as 0.5 hr infusion; format: functional; summary of the method: as §1
[9] = test system: Staphylococcus aureus subsp. aureus RN4220; test: ABBC (0 to 24 hrs) in Staphylococcus aureus RN4220 in two-compartment pharmacokinetic/pharmacodynamic model at 600 mg, bid administered as 0.5 hr infusion for 2 days
Summary of the method: (§3)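 Hollow-fibre two-compartment model in cation-adjusted, protein-free MH broth at 37°C. Human total-plasma linezolid profile simulated as 0.5-h infusion every 12 h for 48 h. Concentrated 18-h culture injected into the peripheral compartment 3 h before first sample, giving about 10^8 (E. faecalis) or 10^9 (S. aureus) CFU/ml. Viable counts by dilution plating over 0–24 h. Area indices calculated versus growth control curve. Duplicate runs.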

[10] = Tmax in two-compartment pharmacokinetic/pharmacodynamic model at 600 mg, bid administered as 0.5 hr infusion over 24 hrs; format: ADME, organism-based; conditions: iv
[11] = test system: Staphylococcus aureus; test: Bactericidal activity against 2 hrs peripheral compartment culture samples of Staphylococcus aureus RN4220 in two-compartment pharmacokinetic/pharmacodynamic model assessed as effect on bacterial count at 600 mg, bid administered as 0.5 hr infusion; format: functional; summary of the method: as §1
[12] = Tmax in two-compartment pharmacokinetic/pharmacodynamic model at 800 mg, bid administered as 0.5 hr infusion over 24 hrs; format: ADME, organism-based; conditions: iv
[13] = test system: Staphylococcus aureus subsp. aureus RN4220; test: AUBC (0 to 24 hrs) in Staphylococcus aureus RN4220 in two-compartment pharmacokinetic/pharmacodynamic model at 600 mg, bid administered as 0.5 hr infusion for 2 days; format: functional; summary of the method: as §3
[14] = test system: Staphylococcus aureus; test: Bactericidal activity against 14 hrs peripheral compartment culture samples of Staphylococcus aureus RN4220 MutS2 in two-compartment pharmacokinetic/pharmacodynamic model assessed as effect on bacterial count at 600 mg, bid administered as 0.5 hr infusion; format: functional; summary of the method: as §1
[15] = test system: Enterococcus faecalis; test: Bactericidal activity against 2 hrs peripheral compartment culture samples of Enterococcus faecalis Ef1497 in two-compartment pharmacokinetic/pharmacodynamic model assessed as effect on bacterial count at 800 mg, bid administered as 0.5 hr infusion; format: functional; summary of the method: as §1
[16] = test system: Enterococcus faecalis; test: Bactericidal activity against 2 hrs peripheral compartment culture samples of Enterococcus faecalis Ef1497 in two-compartment pharmacokinetic/pharmacodynamic model assessed as effect on bacterial count at 600 mg, bid administered as 0.5 hr infusion; format: functional; summary of the method: as §1
[17] = Apparent volume of distribution in two-compartment pharmacokinetic/pharmacodynamic model at 200 mg, bid administered as 0.5 hrs infusion; format: ADME, organism-based; conditions: iv
[18] = test system: Enterococcus faecalis; test: Bactericidal activity against 13 hrs peripheral compartment culture samples of Enterococcus faecalis Ef1497 in two-compartment pharmacokinetic/pharmacodynamic model assessed as effect on bacterial count at 800 mg, bid administered as 0.5 hr infusion; format: functional; summary of the method: as §1
[19] = Total clearance in two-compartment pharmacokinetic/pharmacodynamic model at 600 mg, bid administered as 0.5 hr infusion over 24 hrs; format: ADME, organism-based; conditions: in vivo, iv
[20] = Mean residence time in two-compartment pharmacokinetic/pharmacodynamic model at 600 mg, bid administered as 0.5 hr infusion over 24 hrs; format: ADME, organism-based; conditions: in vivo, iv
[21] = Cmax in two-compartment pharmacokinetic/pharmacodynamic model at 800 mg, bid administered as 0.5 hrs infusion; format: ADME, organism-based; design: dose 800 mg; conditions: iv
[22] = Mean residence time in two-compartment pharmacokinetic/pharmacodynamic model at 800 mg, bid administered as 0.5 hr infusion over 24 hrs; format: ADME, organism-based; conditions: in vivo, iv
[23] = Residual concentration at the end of the administration interval in two-compartment pharmacokinetic/pharmacodynamic model at 800 mg, bid administered as 0.5 hr infusion over 24 hrs; format: ADME; conditions: in vivo, iv
[24] = test system: Enterococcus faecalis; test: Bactericidal activity against 0.5 hrs peripheral compartment culture samples of Enterococcus faecalis Ef1497 in two-compartment pharmacokinetic/pharmacodynamic model assessed as effect on bacterial count at 800 mg, bid administered as 0.5 hr infusion; format: functional; summary of the method: as §2
[25] = test system: Enterococcus faecalis; test: Bactericidal activity against 48 hrs peripheral compartment culture samples of Enterococcus faecalis Ef1497 MutM3 in two-compartment pharmacokinetic/pharmacodynamic model assessed as effect on bacterial count at 200 mg, bid administered as 0.5 hr infusion; format: functional; summary of the method: as §1
[26] = in vitro; conditions: two-compartment pharmacokinetic/pharmacodynamic model, iv, 800 mg
[27] = test system: Enterococcus faecalis; test: Bactericidal activity against 13 hrs peripheral compartment culture samples of Enterococcus faecalis ATCC 29212 in two-compartment pharmacokinetic/pharmacodynamic model assessed as effect on bacterial count at 200 mg, bid administered as 0.5 hr infusion; format: functional; summary of the method: as §1
[28] = test system: Enterococcus faecalis; test: Bactericidal activity against 12 hrs peripheral compartment culture samples of Enterococcus faecalis Ef1497 MutM3 in two-compartment pharmacokinetic/pharmacodynamic model assessed as effect on bacterial count at 200 mg, bid administered as 0.5 hr infusion; format: functional; summary of the method: as §2
[29] = test system: Enterococcus faecalis; test: AUBC (0 to 24 hrs) in Enterococcus faecalis ATCC 29212 in two-compartment pharmacokinetic/pharmacodynamic model at 600 mg, bid administered as 0.5 hr infusion for 2 days; format: functional; summary of the method: as §3

Q: Which Cmax [1] does the source give for `CC(=O)NC[C@H]1CN(c2ccc(N3CCOCC3)c(F)c2)C(=O)O1` [LINEZOLID] here?
A: The Cmax was 4380 ng/mL.

Q: What about the log10CFU/ml [2] of the same compound?
A: Its log10CFU/ml is -0.08.

Q: And the “fT>MIC” value [3]?
A: The value was 0%.

Q: What about the MRT [4] of the same compound?
A: Its MRT is 7.95 h.

Q: And the log10CFU/ml [5]?
A: The log10CFU/ml was -0.01.

Q: And the log10CFU/ml [6]?
A: The log10CFU/ml was 0.14.

Q: And the log10CFU/ml [7]?
A: Its log10CFU/ml is 0.02.

Q: What about the log10CFU/ml [8] of the same compound?
A: The log10CFU/ml was 0.32.

Q: What about the ABBC [9] of the same compound?
A: The ABBC was -1.21 log10CFU/ml.hr.

Q: What about the Tmax [10] of the same compound?
A: Its Tmax is 0.5 h.

Q: And the log10CFU/ml [11]?
A: The log10CFU/ml was -0.26.

Q: What about the Tmax [12] of the same compound?
A: The Tmax was 0.5 h.

Q: And the AUBC [13]?
A: Its AUBC is 229.4 log10CFU/ml.hr.

Q: What about the log10CFU/ml [14] of the same compound?
A: Its log10CFU/ml is -0.58.

Q: And the log10CFU/ml [15]?
A: The log10CFU/ml was -0.13.

Q: And the log10CFU/ml [16]?
A: Its log10CFU/ml is 0.08.

Q: And the Vd [17]?
A: The Vd was 141 L.

Q: And the log10CFU/ml [18]?
A: The log10CFU/ml was -0.16.

Q: And the clearance [19]?
A: The clearance was 215 mL/min.

Q: And the MRT [20]?
A: The MRT was 8.1 h.

Q: And the Cmax [21]?
A: Its Cmax is 19200 ng/mL.

Q: What about the MRT [22] of the same compound?
A: Its MRT is 6.81 h.

Q: And the Drug uptake [23]?
A: The Drug uptake was 1.42 µg/mL.

Q: What about the log10CFU/ml [24] of the same compound?
A: Its log10CFU/ml is 0.08.

Q: What about the log10CFU/ml [25] of the same compound?
A: The log10CFU/ml was 0.79.

Q: What about the half-life at 0.5 h [26] of the same compound?
A: Its half-life at 0.5 h is 5.01 h.

Q: And the log10CFU/ml [27]?
A: The log10CFU/ml was 0.28.

Q: And the log10CFU/ml [28]?
A: The log10CFU/ml was 0.29.

Q: And the AUBC [29]?
A: The AUBC was 217.8 log10CFU/ml.hr.
